{"source": "ChEMBL document CHEMBL4376902", "about": "“CN128: A New Orally Active Hydroxypyridinone Iron Chelator” (J Med Chem, 2020)", "key": {"[1]": {"assay": "Toxicity in Sprague-Dawley rat assessed as induction of histopathological changes in pancreas at 25 to 116 mg/kg, po dosed daily for 4 weeks during chronic 4 week toxicity test", "assay_type": "organism-based", "details": "in vivo, 672 h"}, "Cytochrome P450 3A4": {"molecular_target": "Cytochrome P450 3A4 (Homo sapiens, UniProt P08684)", "sequence (P08684 whole entry)": "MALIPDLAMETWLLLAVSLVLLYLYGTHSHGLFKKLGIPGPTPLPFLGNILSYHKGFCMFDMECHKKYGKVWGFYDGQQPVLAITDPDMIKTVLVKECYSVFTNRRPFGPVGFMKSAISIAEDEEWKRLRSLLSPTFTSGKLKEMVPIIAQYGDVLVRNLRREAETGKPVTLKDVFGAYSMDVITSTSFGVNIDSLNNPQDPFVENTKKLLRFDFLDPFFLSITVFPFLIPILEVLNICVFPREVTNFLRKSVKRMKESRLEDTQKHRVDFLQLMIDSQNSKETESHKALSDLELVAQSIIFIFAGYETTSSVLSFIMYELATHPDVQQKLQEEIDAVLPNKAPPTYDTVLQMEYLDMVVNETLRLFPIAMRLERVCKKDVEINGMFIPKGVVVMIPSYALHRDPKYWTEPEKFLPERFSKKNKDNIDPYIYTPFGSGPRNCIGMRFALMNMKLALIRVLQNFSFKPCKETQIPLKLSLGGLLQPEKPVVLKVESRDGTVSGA", "assay": "Inhibition of CYP3A4 in human liver microsomes", "assay_type": "ADME"}, "Mus musculus": {"test_system": "Mus musculus", "assay": "Toxicity in mouse assessed as effect on platelet population at 200 mg/kg, po dosed once daily for 2 months as 5 days per week schedule", "details": "in vivo, 120 h"}, "[2]": {"assay": "AUC (0 to infinity) in Sprague-Dawley rat at 150 umol/kg, po measured up to 1440 mins by LC/MS/MS analysis", "assay_type": "ADME, organism-based", "set-up": "dose 150 umol/kg, route oral, time infinity", "details": "in vivo, 24 h"}, "[3]": {"assay": "Ratio of drug level in stomach to plasma in rat at 150 umol/kg, po measured within 10 mins by LC-MS/MS analysis", "assay_type": "ADME, organism-based", "details": "stomach and plasma", "procedure,_shortened": "(§1)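 SD rats (half male, half female, n = 6 per group) given a single oral 150 μmol/kg dose. Killed at 10 min, 30 min, 2 h or 6 h; tissues washed in saline, weighed and homogenised in acetonitrile/water 1:9 (125 mg/mL). Tissue levels compared with plasma.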"}, "Cytochrome P450 2C9": {"molecular_target": "Cytochrome P450 2C9 (Homo sapiens, UniProt P11712)", "sequence (P11712 whole entry)": "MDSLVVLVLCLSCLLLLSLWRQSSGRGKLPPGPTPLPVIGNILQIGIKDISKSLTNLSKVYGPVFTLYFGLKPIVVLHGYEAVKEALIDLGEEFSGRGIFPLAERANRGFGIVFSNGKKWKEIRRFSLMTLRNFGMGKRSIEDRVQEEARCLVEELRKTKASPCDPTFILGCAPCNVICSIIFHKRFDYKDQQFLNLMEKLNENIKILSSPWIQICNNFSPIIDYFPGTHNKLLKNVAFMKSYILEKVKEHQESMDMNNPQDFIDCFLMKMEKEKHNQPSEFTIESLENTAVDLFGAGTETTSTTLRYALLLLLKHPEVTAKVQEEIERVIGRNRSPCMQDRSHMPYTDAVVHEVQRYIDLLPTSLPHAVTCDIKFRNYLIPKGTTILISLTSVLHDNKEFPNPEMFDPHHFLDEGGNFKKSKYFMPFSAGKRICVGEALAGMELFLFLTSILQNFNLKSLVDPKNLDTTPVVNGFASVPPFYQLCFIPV", "assay": "Inhibition of CYP2C9 in human liver microsomes", "assay_type": "ADME"}, "Rattus norvegicus [4]": {"test_system": "Rattus norvegicus", "assay": "Iron scavenging activity in iron-overloaded rat assessed as iron removal efficacy at 150 to 300 umol/kg, po relative to deferiprone", "assay_type": "functional", "procedure,_shortened": "(§2)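 Male SD rats (300 g), fasted overnight, given about 1 μC 59Fe-ferritin i.v. under isoflurane; chelator by oral gavage 1 h later; doses 75, 150, 300, 600 and 1200 μmol/kg. Rats housed in metabolic cages, food returned 1 h post-dose; killed 24 h after ferritin injection. Urine, faeces, liver and gut gamma-counted. Iron removal expressed as % efficacy.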"}, "[5]": {"assay": "Drug level in rat liver at 150 umol/kg, po measured measured up to 6 hrs by LC-MS/MS analysis", "assay_type": "ADME, organism-based", "details": "in vivo", "procedure,_shortened": "(§3)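 Single oral dose of 150 μmol/kg to SD rats, half male and half female, n=6 per group. Rats decapitated at 10 min, 30 min, 2 h and 6 h. Tissues dissected, saline-washed, weighed and homogenised in acetonitrile/water 1:9 (125 mg/mL). Drug level measured against plasma; mean ± SE.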"}, "[6]": {"assay": "Drug metabolism in human liver microsomes assessed as oxidative metabolism incubated for 1 hr relative to deferiprone", "assay_type": "ADME, Microsome"}, "[7]": {"assay": "Cmax in Sprague-Dawley rat at 300 umol/kg, po measured up to 1440 mins by LC/MS/MS analysis", "assay_type": "ADME, organism-based", "set-up": "dose 300 umol/kg, route oral", "details": "in vivo"}, "Rattus norvegicus [8]": {"test_system": "Rattus norvegicus", "assay": "Iron scavenging activity in iron-overloaded rat assessed as iron removal efficacy at 75 to 1200 umol/kg, po", "assay_type": "functional, organism-based", "procedure,_shortened": "as §2"}, "[9]": {"assay": "Apparent clearance in Sprague-Dawley rat at 600 umol/kg, po measured up to 1440 mins by LC/MS/MS analysis", "assay_type": "ADME, organism-based", "details": "in vivo, read-out: CL(app) (converted)"}, "[10]": {"assay": "Binding affinity to Zn2+ ion assessed as affinity constant by spectrophotometric titration method"}, "Cytochrome P450 3A5": {"molecular_target": "Cytochrome P450 3A5 (Homo sapiens, UniProt P20815)", "sequence (P20815 whole entry)": "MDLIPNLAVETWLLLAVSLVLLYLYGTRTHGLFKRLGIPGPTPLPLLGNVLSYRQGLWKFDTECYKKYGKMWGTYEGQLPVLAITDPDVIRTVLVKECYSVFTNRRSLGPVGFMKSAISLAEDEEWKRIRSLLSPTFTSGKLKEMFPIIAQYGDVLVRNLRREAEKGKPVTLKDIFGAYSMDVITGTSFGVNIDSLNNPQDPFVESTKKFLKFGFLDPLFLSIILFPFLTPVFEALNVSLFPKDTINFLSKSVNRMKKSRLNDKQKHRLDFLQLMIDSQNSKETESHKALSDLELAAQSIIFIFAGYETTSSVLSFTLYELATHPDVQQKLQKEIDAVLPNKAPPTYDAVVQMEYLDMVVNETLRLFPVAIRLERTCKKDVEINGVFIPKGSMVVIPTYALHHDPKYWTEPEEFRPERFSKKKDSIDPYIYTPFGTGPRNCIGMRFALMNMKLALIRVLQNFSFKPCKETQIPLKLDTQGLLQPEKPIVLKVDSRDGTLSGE", "assay": "Inhibition of CYP3A5 in human liver microsomes", "assay_type": "ADME"}, "Rattus norvegicus [11]": {"test_system": "Rattus norvegicus", "assay": "Iron scavenging activity in 59Fe-ferritin-loaded rat assessed as iron mobilization level at 450 umol/kg, po dosed 1 hr after 59Fe-ferritin injection and measured 24 hrs after 59Fe-ferritin injection by gamma counting method relative to control", "assay_type": "functional", "procedure,_shortened": "(§4)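 Male SD rats, 300 g, fasted overnight, given about 1 μC 59Fe-ferritin i.v. under isoflurane. Chelator gavaged 1 h later, then rats housed in metabolic cages; food returned 1 h after dosing. Killed 24 h after 59Fe-ferritin. Urine, faeces, liver and gut gamma-counted. 8 rats per condition.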"}, "[12]": {"assay": "Ratio of drug level in adrenal gland to plasma in rat at 150 umol/kg, po measured within 10 mins by LC-MS/MS analysis", "assay_type": "ADME, organism-based", "details": "adrenal gland and plasma", "procedure,_shortened": "as §1"}, "[13]": {"assay": "Binding affinity to Fe2+ ion assessed as affinity constant by spectrophotometric titration method", "procedure,_shortened": "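Automated spectrophotometric titration with 0.1 M KOH in 0.1 pH steps, 3 min equilibration per step, 50 mm cuvette, iron complexes at ca. 40 µM. Titrated in competition with metal hydrolysis species up to pH 12.0. Hydrolysis constants taken from critical compilations. Iron spectra fitted over 400–700 nm.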"}, "Cytochrome P450 1A2": {"molecular_target": "T1, Cytochrome P450 1A2 (Homo sapiens, UniProt P05177)", "T1 sequence (P05177 whole entry)": "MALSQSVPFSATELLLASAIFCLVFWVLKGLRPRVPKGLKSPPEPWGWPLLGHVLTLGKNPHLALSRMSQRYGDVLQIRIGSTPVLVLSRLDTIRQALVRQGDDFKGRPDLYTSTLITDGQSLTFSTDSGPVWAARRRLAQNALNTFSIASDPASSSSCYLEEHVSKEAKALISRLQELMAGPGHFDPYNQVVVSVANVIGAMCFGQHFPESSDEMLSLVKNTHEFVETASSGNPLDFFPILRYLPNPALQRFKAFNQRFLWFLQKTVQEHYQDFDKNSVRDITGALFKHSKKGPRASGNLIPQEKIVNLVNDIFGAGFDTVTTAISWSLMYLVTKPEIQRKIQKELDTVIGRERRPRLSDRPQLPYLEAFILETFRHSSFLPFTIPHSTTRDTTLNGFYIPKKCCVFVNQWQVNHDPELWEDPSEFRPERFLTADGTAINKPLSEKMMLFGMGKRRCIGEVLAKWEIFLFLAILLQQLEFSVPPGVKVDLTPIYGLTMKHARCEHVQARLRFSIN", "assay": "Inhibition of CYP1A2 in human liver microsomes", "assay_type": "ADME"}, "[14]": {"assay": "Apparent volume of distribution in Sprague-Dawley rat at 300 umol/kg, po measured up to 1440 mins by LC/MS/MS analysis", "assay_type": "ADME, organism-based", "details": "in vivo, 24 h"}, "[15]": {"assay": "Apparent clearance in Sprague-Dawley rat at 150 umol/kg, po measured up to 1440 mins by LC/MS/MS analysis", "assay_type": "ADME, organism-based", "details": "in vivo, read-out: CL(app) (converted)"}, "[16]": {"assay": "AUC (0 to infinity) in Sprague-Dawley rat at 300 umol/kg, po measured up to 1440 mins by LC/MS/MS analysis", "assay_type": "ADME, organism-based", "set-up": "dose 300 umol/kg, time infinity, route oral", "details": "in vivo, 24 h"}, "Rattus norvegicus [17]": {"test_system": "Rattus norvegicus", "assay": "Iron scavenging activity in 59Fe-ferritin-loaded rat assessed as iron mobilization level at 150 umol/kg, po dosed 1 hr after 59Fe-ferritin injection and measured 24 hrs after 59Fe-ferritin injection by gamma counting method relative to control", "assay_type": "functional, organism-based", "procedure,_shortened": "as §4"}, "Cytochrome P450 2D6": {"molecular_target": "Cytochrome P450 2D6 (Homo sapiens, UniProt P10635)", "sequence (P10635 whole entry)": "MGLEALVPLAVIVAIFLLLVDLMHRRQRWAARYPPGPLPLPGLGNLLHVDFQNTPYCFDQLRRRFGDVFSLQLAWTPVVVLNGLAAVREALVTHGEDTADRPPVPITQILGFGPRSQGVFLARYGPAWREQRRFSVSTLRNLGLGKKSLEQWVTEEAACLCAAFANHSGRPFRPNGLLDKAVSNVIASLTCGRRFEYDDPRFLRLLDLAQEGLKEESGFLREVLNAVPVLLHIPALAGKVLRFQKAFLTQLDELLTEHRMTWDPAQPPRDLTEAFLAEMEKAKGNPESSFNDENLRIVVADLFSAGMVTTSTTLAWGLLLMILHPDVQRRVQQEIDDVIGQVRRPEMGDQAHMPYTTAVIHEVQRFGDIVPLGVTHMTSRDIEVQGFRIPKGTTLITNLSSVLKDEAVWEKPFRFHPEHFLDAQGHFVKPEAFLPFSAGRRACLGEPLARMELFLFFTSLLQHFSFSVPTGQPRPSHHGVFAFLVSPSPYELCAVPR", "assay": "Inhibition of CYP2D6 in human liver microsomes", "assay_type": "ADME"}, "[18]": {"assay": "Ratio of drug level in kidney to plasma in rat at 150 umol/kg, po measured within 10 mins by LC-MS/MS analysis", "assay_type": "ADME, organism-based", "details": "kidney and plasma", "procedure,_shortened": "as §1"}, "[19]": {"assay": "Drug level in rat intestine at 150 umol/kg, po measured measured up to 6 hrs by LC-MS/MS analysis", "assay_type": "ADME, organism-based", "details": "in vivo", "procedure,_shortened": "as §3"}, "[20]": {"assay": "Binding affinity to Co2+ ion assessed as affinity constant by spectrophotometric titration method"}}, "note": "Calls of active or inactive are those of the source. The rule behind the calls is not given here.", "data": [{"smiles": "Cc1c(O)c(O)cc[n+]1[C@@H](CO)Cc1ccccc1.[Cl-]", "values": [{"measurement": "Activity", "setting": "[1]", "result": "Toxic"}, {"measurement": "IC50", "setting": "Cytochrome P450 3A4", "result": "> 200", "unit": "µM"}, {"measurement": "Activity", "setting": "Mus musculus", "result": "Non-Toxic"}, {"measurement": "AUC", "setting": "[2]", "result": 37700, "unit": "ng·h/mL"}, {"measurement": "Kp at 10 min", "setting": "[3]", "result": "3.3 to 8.8"}, {"measurement": "IC50", "setting": "Cytochrome P450 2C9", "result": "> 200", "unit": "µM"}, {"measurement": "fold change (FC)", "setting": "Rattus norvegicus [4]", "result": "3.1 - 3.8"}, {"measurement": "Drug uptake", "setting": "[5]", "result": "Not Active"}, {"measurement": "Drug metabolism", "setting": "[6]", "result": "Metabolite_Detected"}, {"measurement": "Cmax", "setting": "[7]", "result": 41900, "unit": "ng/mL"}, {"measurement": "Activity", "setting": "Rattus norvegicus [8]", "result": "Dose-dependent effect"}, {"measurement": "CL/F", "setting": "[9]", "result": 15.2, "unit": "mL/min/kg"}, {"measurement": "K", "setting": "[10]", "result": 6.15, "unit": "pM"}, {"measurement": "log K", "setting": "[10]", "result": 7.05}, {"measurement": "IC50", "setting": "Cytochrome P450 3A5", "result": "> 200", "unit": "µM"}, {"measurement": "Activity", "setting": "Rattus norvegicus [11]", "result": 24.8, "unit": "%"}, {"measurement": "Kp at 10 min", "setting": "[12]", "result": "3.3 to 8.8"}, {"measurement": "K", "setting": "[13]", "result": 6.22, "unit": "pM"}, {"measurement": "log K", "setting": "[13]", "result": 7.32}, {"measurement": "IC50", "setting": "Cytochrome P450 1A2", "result": "> 200", "unit": "µM"}, {"measurement": "Vz", "setting": "[14]", "result": 3.72, "unit": "L/kg"}, {"measurement": "CL/F", "setting": "[15]", "result": 19, "unit": "mL/min/kg"}, {"measurement": "AUC", "setting": "[16]", "result": 89800, "unit": "ng·h/mL"}, {"measurement": "Activity", "setting": "Rattus norvegicus [17]", "result": "Active"}, {"measurement": "IC50", "setting": "Cytochrome P450 2D6", "result": "> 200", "unit": "µM"}, {"measurement": "Kp at 10 min", "setting": "[18]", "result": "3.3 to 8.8"}, {"measurement": "Drug uptake", "setting": "[19]", "result": "Not Active"}, {"measurement": "log K", "setting": "[20]", "result": 6.6}]}]}
